Source: ChEMBL document CHEMBL1126724, “Multiple binding modes for the receptor-bound conformations of cyclic AII agonists” (J Med Chem, 1993)
*1 amine or outer side, *2 acyl side, *3 side chain or, on linkers, in order; H or OH if unused. Where a SMILES comes first, the peptide text is derived from it. Bridges are numbered along the chain shown (N, C = ends). [ ]: non-standard residue; d: D form. Pro(4S-SH) = O=C([C@@H]1C[C@H](S[*:3])CN1[*:1])[*:2]; Sar = CNCC(=O)O

Experiments:
[1] = target: T1, Type-1 angiotensin II receptor (Oryctolagus cuniculus, UniProt P34976); assay: Agonist efficacy assessed from contractile responses on rabbit aorta Angiotensin II receptor, type 1; Not Active; assay type: functional, tissue-based
T1 sequence (P34976 whole entry): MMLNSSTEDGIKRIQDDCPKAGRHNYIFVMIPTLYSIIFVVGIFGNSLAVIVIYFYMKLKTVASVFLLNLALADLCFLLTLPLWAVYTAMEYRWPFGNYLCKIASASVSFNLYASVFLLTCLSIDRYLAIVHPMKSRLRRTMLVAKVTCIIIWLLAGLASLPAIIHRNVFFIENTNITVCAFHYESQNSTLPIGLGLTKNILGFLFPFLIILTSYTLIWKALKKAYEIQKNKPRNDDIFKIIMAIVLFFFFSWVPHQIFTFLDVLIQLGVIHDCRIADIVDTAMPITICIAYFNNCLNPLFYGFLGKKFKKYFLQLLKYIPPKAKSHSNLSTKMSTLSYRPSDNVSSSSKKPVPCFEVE
Method in brief: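 Rabbit thoracic aortic rings held in 20-mL baths of Krebs-bicarbonate at 37 °C, gassed with 5% CO2 in oxygen. Resting tension 4.0 g, 90-min equilibration. Peptides added cumulatively until maximal response. EC50 read graphically from the curves as the concentration giving 50% of maximal contraction.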

[2] = target: T2, Angiotensin II receptor (AT-1) type-1 (Rattus norvegicus, UniProt P29089+P25095); assay: In vitro binding affinity to the angiotensin II receptor, type 1 in rat liver
T2 sequence (P29089 whole entry): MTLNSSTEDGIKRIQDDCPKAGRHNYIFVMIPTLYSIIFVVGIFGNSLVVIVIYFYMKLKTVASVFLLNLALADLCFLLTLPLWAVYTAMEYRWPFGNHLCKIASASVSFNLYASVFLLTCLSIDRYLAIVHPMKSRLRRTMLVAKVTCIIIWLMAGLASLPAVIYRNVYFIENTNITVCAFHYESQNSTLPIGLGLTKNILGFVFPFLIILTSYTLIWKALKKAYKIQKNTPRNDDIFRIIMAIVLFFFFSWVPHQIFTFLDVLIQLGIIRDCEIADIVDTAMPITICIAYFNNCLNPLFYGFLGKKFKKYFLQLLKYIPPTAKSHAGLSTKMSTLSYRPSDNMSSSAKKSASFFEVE
T2 sequence (P25095 whole entry): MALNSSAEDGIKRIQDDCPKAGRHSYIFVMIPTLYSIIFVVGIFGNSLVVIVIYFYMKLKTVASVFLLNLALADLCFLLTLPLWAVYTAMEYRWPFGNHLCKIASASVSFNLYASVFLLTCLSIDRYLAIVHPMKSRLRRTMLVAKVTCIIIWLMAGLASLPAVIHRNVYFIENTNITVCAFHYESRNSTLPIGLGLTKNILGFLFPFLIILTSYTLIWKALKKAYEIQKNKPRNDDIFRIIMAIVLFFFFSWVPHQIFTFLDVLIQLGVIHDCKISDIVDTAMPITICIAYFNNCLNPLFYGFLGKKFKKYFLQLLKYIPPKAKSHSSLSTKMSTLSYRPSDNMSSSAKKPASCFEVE
Method in brief: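 Buffer: 50 mM NaH2PO4 pH 7.1 with 100 μM bacitracin, 0.2% BSA, 100 mM NaCl, 10 mM MgCl2, 1 mM EGTA. Incubated 1 h at 25 °C, then filtered, and filters counted. IC50 from weighted nonlinear regression to the mass action equation.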

EC50 [1]: Not Active
IC50 [2]: 4.7 µM
Structure (SMILES): CNCC(=O)N[C@@H](CCCN=C(N)N)C(=O)N1C[C@@H]2C[C@H]1C(=O)N[C@@H](Cc1ccc(O)cc1)C(=O)N[C@H](C(=O)N[C@@H](Cc1c[nH]cn1)C(=O)N1CCC[C@H]1C(=O)N[C@@H](Cc1ccccc1)C(=O)O)CSS2 (H-[Sar]R[Pro(4S-SH)]YCHPF-OH; disulfide 3-5)
